Active and inactive are the calls of the source.
Legend:
[1] = tested on: NCI-H28; test: Antiproliferative activity against human NCI-H28 cells after 24 hrs by WST-1 assay; type: functional, cell-based; settings: NCI-H28, 24 h
Outline: (§1)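 WST-1 viability assay. Cells seeded at 5 × 10^3 per well and grown 24 h, then given lissoclibadins at 0.1−40 μM (etoposide 1.0−100 μM) in triplicate for 24 h. WST-1 added and absorbance read 4 h later at 450 nm, background subtracted at 650 nm. Viability expressed as % of control; IC50 taken as 50% inhibition of viability. Three experiments, mean ± SD.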

[2] = tested on: HCT-15; test: Induction of apoptosis in human HCT15 cells at 5 uM after 12 hrs in presence of caspase-8 inhibitor z-IETD-fmk by annexin V-FITC/propidium iodide staining-based flow cytometric analysis; type: functional, cell-based
Outline: (§2)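 HCT-15 cells at 5 × 10^4 cells/mL precultured 24 h, then given z-VAD-fmk, z-IETD-fmk or z-LEHD-fmk at 50 μM for 30 min before 5.0 μM compound in DMSO (DMSO final 0.1%). Annexin V-FITC/PI staining read by flow cytometry. Three independent experiments, mean ± SD; one-way ANOVA with Bonferroni post hoc tests.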

[3] = tested on: HCT-15; test: Induction of apoptosis in human HCT15 cells assessed as early apoptotic cells at 5 uM after 24 hrs by annexin V-FITC/propidium iodide staining-based flow cytometric analysis relative to control; type: functional
Outline: (§3)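 HCT-15 cells at 5 × 10^4 cells/mL precultured 24 h, then given 5.0 μM in DMSO or DMSO alone (final 0.1%) for 3, 6, 12 or 24 h. Adherent cells trypsinized, pooled, stained with annexin V-FITC and PI, and analysed by flow cytometry. Early apoptosis = annexin V+/PI−; late = annexin V+/PI+. Three independent experiments, mean ± SD.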

[4] = tested on: HCT-15; test: Induction of apoptosis in human HCT15 cells at 5 uM after 12 hrs in presence of caspase-9 inhibitor z-LEHD-fmk by annexin V-FITC/propidium iodide staining-based flow cytometric analysis; type: functional, cell-based; outline: as §2
[5] = tested on: MCF7; test: Antiproliferative activity against human MCF7 cells assessed as nuclear chromatin condensation at 10 uM after 24 hrs by Hoechst-33258 staining-based fluorescent microscopic analysis; type: functional, cell-based
Outline: (§4)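 Cells at 5 × 10^4 cells/mL precultured 24 h, then treated 24 h (HCT-15 at 5 μM; HeLa-S3, MCF-7, NCI-H28 at 10 μM). Cells trypsinized, washed in PBS, fixed in 1.0% paraformaldehyde at 4 °C for 15 min, stained with 1 mg/mL Hoechst-33258 at 4 °C for 15 min. After washing, mounted in antifade reagent and examined by fluorescence microscopy.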

[6] = tested on: HCT-15; test: Induction of apoptosis in human HCT15 cells assessed as late apoptotic cells at 5 uM by annexin V-FITC/propidium iodide staining-based flow cytometric analysis; type: functional, cell-based; settings: TDE = time-dependent effect; outline: as §3
[7] = tested on: NCI-H28; test: Antiproliferative activity against human NCI-H28 cells assessed as effect on cell adhesion up to 10 uM after 24 hrs by light microscopic analysis; type: functional, cell-based
Outline: (§5)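 Cancer cells treated with 0−10 μM and examined by light microscopy for changes in cell adhesion and morphology.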

[8] = tested on: MCF7; test: Antiproliferative activity against human MCF7 cells assessed as effect on cell adhesion after 24 hrs by light microscopic analysis; type: functional, cell-based; outline: as §5
[9] = tested on: MCF7; test: Antiproliferative activity against human MCF7 cells after 24 hrs by WST-1 assay; type: functional, cell-based; settings: MCF7, 24 h; outline: as §1
[10] = tested on: NCI-H28; test: Antiproliferative activity against human NCI-H28 cells assessed as effect on cell morphology after 24 hrs by light microscopic analysis; type: functional, cell-based; outline: as §5
[11] = tested on: HCT-15; test: Antiproliferative activity against human HCT15 cells assessed as fragmentation of nuclei at 5 uM after 24 hrs by Hoechst-33258 staining-based fluorescent microscopic analysis; type: functional, cell-based; outline: as §4
[12] = tested on: MCF7; test: Antiproliferative activity against human MCF7 cells assessed as fragmentation of nuclei at 10 uM after 24 hrs by Hoechst-33258 staining-based fluorescent microscopic analysis; type: functional, cell-based; outline: as §4
[13] = tested on: HCT-15; test: Antitumor activity against human HCT15 cells xenografted in BALB/c nu/nu athymic mouse assessed as tumor growth inhibition at 25 mg/kg/day administered intratumorally on day 0, 2, 4, 6, 8 and 10 measured on day 28 post dose relative to control; type: functional; settings: read-out: TGI
Outline: (§6)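 Female 6-week-old Balb/c nu/nu mice injected subcutaneously in the lower back with HCT-15 cells (1 × 10^8/mL) mixed 1:1 with Matrigel. Once tumors reached 50−100 mm3 (day 0), mice were randomized, 6 per group. Dosing was intratumoral in PBS with 5% DMSO and 5% glucose on days 0, 2, 4, 6, 8 and 10; controls received vehicle. Tumor volume (L×W×D×π/6) and body weight measured every other day to day 28.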

[14] = tested on: HeLa S3; test: Antiproliferative activity against human HeLaS3 cells assessed as effect on cell morphology after 24 hrs by light microscopic analysis; type: functional, cell-based; outline: as §5
[15] = tested on: HCT-15; test: Induction of apoptosis in human HCT15 cells assessed as early apoptotic cells at 5 uM after 6 hrs by annexin V-FITC/propidium iodide staining-based flow cytometric analysis relative to control; type: functional; outline: as §3
[16] = tested on: HCT-15; test: Induction of apoptosis in human HCT15 cells assessed as effect on cell adhesion at 5 uM in presence of caspase-9 inhibitor z-LEHD-fmk by light microscopic analysis; type: functional, cell-based
[17] = tested on: HeLa S3; test: Antiproliferative activity against human HeLaS3 cells assessed as effect on cell morphology up to 10 uM after 24 hrs by light microscopic analysis; type: functional, cell-based; outline: as §5
[18] = tested on: HCT-15; test: Induction of apoptosis in human HCT15 cells assessed as effect on cell morphology at 5 uM in presence of caspase-8 inhibitor z-IETD-fmk by light microscopic analysis; type: functional, cell-based
[19] = tested on: HeLa S3; test: Antiproliferative activity against human HeLaS3 cells assessed as effect on cell adhesion up to 10 uM after 24 hrs by light microscopic analysis; type: functional, cell-based; outline: as §5
[20] = tested on: HCT-15; test: Induction of apoptosis in human HCT15 cells assessed as early apoptotic cells at 5 uM after 3 hrs by annexin V-FITC/propidium iodide staining-based flow cytometric analysis relative to control; type: functional; outline: as §3
[21] = tested on: HeLa S3; test: Antiproliferative activity against human HeLaS3 cells assessed as fragmentation of nuclei at 10 uM after 24 hrs by Hoechst-33258 staining-based fluorescent microscopic analysis; type: functional, cell-based; outline: as §4
[22] = tested on: MCF7; test: Antiproliferative activity against human MCF7 cells assessed as effect on cell morphology up to 10 uM after 24 hrs by light microscopic analysis; type: functional, cell-based; outline: as §5
[23] = tested on: MCF7; test: Antiproliferative activity against human MCF7 cells assessed as effect on cell adhesion up to 10 uM after 24 hrs by light microscopic analysis; type: functional, cell-based; outline: as §5
[24] = tested on: HCT-15; test: Antiproliferative activity against human HCT15 cells assessed as effect on cell morphology after 24 hrs by light microscopic analysis; type: functional, cell-based; outline: as §5
[25] = tested on: HCT-15; test: Induction of apoptosis in human HCT15 cells assessed as effect on cell adhesion at 5 uM in presence of caspase-8 inhibitor z-IETD-fmk by light microscopic analysis; type: functional, cell-based
[26] = tested on: Mus musculus; test: Toxicity in BALB/c nu/nu athymic mouse xenografted with human HCT15 cells assessed as body weight loss at 5 to 25 mg/kg administered intratumorally treated on day 0, 2, 4, 6, 8 and 10 measured every second day for 28 days; type: organism-based; settings: in vivo, other, 672 h; outline: as §6
[27] = tested on: HCT-15; test: Antiproliferative activity against human HCT15 cells assessed as effect on cell morphology up to 10 uM after 24 hrs by light microscopic analysis; type: functional, cell-based; outline: as §5
[28] = tested on: HCT-15; test: Induction of apoptosis in human HCT15 cells assessed as effect on cell morphology at 5 uM in presence of caspase-9 inhibitor z-LEHD-fmk by light microscopic analysis; type: functional, cell-based
[29] = tested on: MCF7; test: Antiproliferative activity against human MCF7 cells assessed as effect on cell morphology after 24 hrs by light microscopic analysis; type: functional, cell-based; outline: as §5
[30] = tested on: NCI-H28; test: Antiproliferative activity against human NCI-H28 cells assessed as nuclear fragmentation at 10 uM after 24 hrs by Hoechst-33258 staining-based fluorescent microscopic analysis; type: functional, cell-based; outline: as §4
[31] = tested on: HCT-15; test: Induction of apoptosis in human HCT15 cells assessed as effect on cell adhesion at 5 uM in presence of pan-caspase inhibitor z-VAD-fmk by light microscopic analysis; type: functional, cell-based
[32] = tested on: NCI-H28; test: Antiproliferative activity against human NCI-H28 cells assessed as effect on cell morphology up to 10 uM after 24 hrs by light microscopic analysis; type: functional, cell-based; outline: as §5
[33] = tested on: HeLa S3; test: Antiproliferative activity against human HeLaS3 cells after 24 hrs by WST-1 assay; type: functional, cell-based; settings: HeLa S3, 24 h; outline: as §1
[34] = tested on: HCT-15; test: Antiproliferative activity against human HCT15 cells assessed as effect on cell adhesion after 24 hrs by light microscopic analysis; type: functional, cell-based; outline: as §5
[35] = tested on: HeLa S3; test: Antiproliferative activity against human HeLaS3 cells assessed as nuclear chromatin condensation at 10 uM after 24 hrs by Hoechst-33258 staining-based fluorescent microscopic analysis; type: functional, cell-based; outline: as §4
[36] = tested on: HCT-15; test: Antiproliferative activity against human HCT15 cells after 24 hrs by WST-1 assay; type: functional, cell-based; settings: HCT-15, 24 h; outline: as §1
[37] = tested on: HCT-15; test: Induction of apoptosis in human HCT15 cells assessed as effect on cell morphology at 5 uM in presence of pan-caspase inhibitor z-VAD-fmk by light microscopic analysis; type: functional, cell-based
[38] = tested on: NCI-H28; test: Antiproliferative activity against human NCI-H28 cells assessed as nuclear chromatin condensation at 10 uM after 24 hrs by Hoechst-33258 staining-based fluorescent microscopic analysis; type: functional, cell-based; outline: as §4
[39] = tested on: NCI-H28; test: Antiproliferative activity against human NCI-H28 cells assessed as effect on cell adhesion after 24 hrs by light microscopic analysis; type: functional, cell-based; outline: as §5
[40] = tested on: HCT-15; test: Induction of apoptosis in human HCT15 cells at 5 uM after 12 hrs in presence of pan-caspase inhibitor z-VAD-fmk by annexin V-FITC/propidium iodide staining-based flow cytometric analysis (reference value: 64%); type: functional; outline: as §2
[41] = tested on: HeLa S3; test: Antiproliferative activity against human HeLaS3 cells assessed as effect on cell adhesion after 24 hrs by light microscopic analysis; type: functional, cell-based; outline: as §5
[42] = tested on: HCT-15; test: Antiproliferative activity against human HCT15 cells assessed as effect on cell adhesion up to 10 uM after 24 hrs by light microscopic analysis; type: functional, cell-based; outline: as §5
[43] = tested on: HCT-15; test: Antiproliferative activity against human HCT15 cells assessed as nuclear chromatin condensation at 5 uM after 24 hrs by Hoechst-33258 staining-based fluorescent microscopic analysis; type: functional, cell-based; outline: as §4
[44] = tested on: HCT-15; test: Antitumor activity against human HCT15 cells xenografted in BALB/c nu/nu athymic mouse assessed as tumor growth inhibition at 5 mg/kg administered intratumorally on day 0, 2, 4, 6, 8 and 10 measured up to 28 days; type: functional, organism-based; outline: as §6
[45] = tested on: HCT-15; test: Induction of apoptosis in human HCT15 cells assessed as early apoptotic cells at 5 uM after 12 hrs by annexin V-FITC/propidium iodide staining-based flow cytometric analysis relative to control; type: functional; outline: as §3

COc1c(OC)c2c(c(CCN(C)C)c1SC)SSc1c(CCN(C)C)c(SC)c(OC)c(OC)c1Sc1c(OC)c(OC)c(SC)c(CCN(C)C)c1S2 [LISSOCLIBADIN 1]
4 µM: IC50 [36]
inactive: TGI [44]
37%: Activity [15]
6.3 µM: IC50 [33]
60%: inhibition in vivo at 25 mg/kg/day [13]
Non-Toxic: Activity [26]
7.6 µM: IC50 [9]
7.1 µM: IC50 [1]
43%: Activity [45]
11%: Activity [20] | Activity [40]
40%: Activity [3]
active: Activity [2] | Activity [4] | Activity [5] | Activity [6] Tde | Activity [7] | Activity [8] Dose-dependent effect | Activity [10] Dose-dependent effect | Activity [11] | Activity [12] | Activity [14] Dose-dependent effect | Activity [16] | Activity [17] | Activity [18] | Activity [19] | Activity [21] | Activity [22] | Activity [23] | Activity [24] Dose-dependent effect | Activity [25] | Activity [27] | Activity [28] | Activity [29] Dose-dependent effect | Activity [30] | Activity [31] | Activity [32] | Activity [34] Dose-dependent effect | Activity [35] | Activity [37] | Activity [38] | Activity [39] Dose-dependent effect | Activity [41] Dose-dependent effect | Activity [42] | Activity [43]

COc1cc(CCN(C)C)c2c(c1O)SSSSS2 [ISOLISSOCLINOTOXIN B]
5.9 µM: IC50 [33]
6.4 µM: IC50 [1] | IC50 [9]
4.2 µM: IC50 [36]

Reference: ChEMBL document CHEMBL4052605, “Lissoclibadin 1, a Polysulfur Aromatic Alkaloid from the Indonesian Ascidian Lissoclinum cf. badium, Induces Caspase-Dependent Apoptosis in Human Colon Cancer Cells and Suppresses Tumor Growth in Nude Mice” (J Nat Prod, 2017)
